Measurements as given in ChEMBL document CHEMBL4261552, “4-Hydroxy-N-[3,5-bis(trifluoromethyl)phenyl]-1,2,5-thiadiazole-3-carboxamide: a novel inhibitor of the canonical NF-κB cascade” (Medchemcomm, 2017).

Key:
[1] = biological target: T1, Inhibitor of nuclear factor kappa-B kinase subunit beta (Homo sapiens, UniProt O14920); assay: Inhibition of IKK-beta in human Jurkat cells assessed as reduction in TNFalpha-stimulated IkBalpha degradation preincubated for 60 mins followed by TNFalpha stimulation for 20 mins by immunoblot analysis; type: cell-based
T1 sequence (O14920 whole entry): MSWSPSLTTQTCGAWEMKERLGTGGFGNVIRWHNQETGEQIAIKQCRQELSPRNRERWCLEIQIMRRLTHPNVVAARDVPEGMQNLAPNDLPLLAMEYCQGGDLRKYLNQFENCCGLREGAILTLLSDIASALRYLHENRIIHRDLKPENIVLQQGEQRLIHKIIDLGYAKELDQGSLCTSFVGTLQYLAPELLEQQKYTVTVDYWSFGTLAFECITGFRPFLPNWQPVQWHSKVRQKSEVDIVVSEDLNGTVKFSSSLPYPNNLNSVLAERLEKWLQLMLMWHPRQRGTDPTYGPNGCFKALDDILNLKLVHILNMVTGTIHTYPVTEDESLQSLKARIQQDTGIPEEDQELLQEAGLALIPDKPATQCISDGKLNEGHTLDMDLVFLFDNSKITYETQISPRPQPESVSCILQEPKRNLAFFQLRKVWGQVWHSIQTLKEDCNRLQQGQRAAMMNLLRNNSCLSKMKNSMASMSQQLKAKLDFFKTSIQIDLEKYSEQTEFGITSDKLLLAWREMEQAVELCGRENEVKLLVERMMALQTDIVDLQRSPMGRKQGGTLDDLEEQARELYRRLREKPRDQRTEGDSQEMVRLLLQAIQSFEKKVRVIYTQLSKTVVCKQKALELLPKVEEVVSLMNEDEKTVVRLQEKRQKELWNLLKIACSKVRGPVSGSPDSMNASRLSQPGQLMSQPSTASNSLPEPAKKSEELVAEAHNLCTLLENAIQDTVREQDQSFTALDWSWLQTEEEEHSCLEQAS

[2] = biological target: T2, Inhibitor of nuclear factor kappa-B kinase subunit alpha (Homo sapiens, UniProt O15111); assay: Inhibition of human IKKalpha using ERLLDDRHDSGLDSMKDEE as substrate after 60 mins in presence of ATP by ADP-Glo kinase assay
T2 sequence (O15111 whole entry): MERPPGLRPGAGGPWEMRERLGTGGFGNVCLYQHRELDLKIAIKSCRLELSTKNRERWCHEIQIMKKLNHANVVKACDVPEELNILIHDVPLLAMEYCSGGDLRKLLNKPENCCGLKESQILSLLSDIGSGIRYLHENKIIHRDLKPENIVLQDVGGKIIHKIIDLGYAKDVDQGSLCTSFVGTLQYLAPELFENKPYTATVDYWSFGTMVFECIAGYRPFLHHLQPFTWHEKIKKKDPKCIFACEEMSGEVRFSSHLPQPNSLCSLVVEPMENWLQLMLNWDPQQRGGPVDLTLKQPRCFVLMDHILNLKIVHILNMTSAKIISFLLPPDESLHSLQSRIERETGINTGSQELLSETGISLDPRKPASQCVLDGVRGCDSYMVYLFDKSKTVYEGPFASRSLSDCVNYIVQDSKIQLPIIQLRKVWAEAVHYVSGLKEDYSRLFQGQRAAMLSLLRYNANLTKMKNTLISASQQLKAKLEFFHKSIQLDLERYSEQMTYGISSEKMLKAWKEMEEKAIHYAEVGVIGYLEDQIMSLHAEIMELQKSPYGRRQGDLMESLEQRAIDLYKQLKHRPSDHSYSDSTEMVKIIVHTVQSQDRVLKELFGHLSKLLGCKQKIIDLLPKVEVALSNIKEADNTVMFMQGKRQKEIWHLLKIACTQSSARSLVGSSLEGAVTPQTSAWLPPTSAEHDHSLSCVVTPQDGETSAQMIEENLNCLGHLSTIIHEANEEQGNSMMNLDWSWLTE

MDA-MB-231 [3] = assay: Antiproliferative activity against human MDA-MB-231 cells assessed as DNA content after 72 hrs by Hoechst 33258 staining based fluorescence assay; type: functional, cell-based; conditions: MDA-MB-231, 72 h
Outline: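 MDA-MB-231 cells (5 x 10³/well) grown in DMEM with 10% FBS and exposed to 0.001 - 200 µM compound or DMSO vehicle for 72 h. Cells were washed with PBS and lysed in 0.02% SDS in SSC buffer for 1 h at 37 °C. Hoechst 33258 (1 µg/mL) was then added and fluorescence read at ex 355/em 460 nm. IC50 taken by nonlinear regression; mean ± SD of three independent experiments.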

MDA-MB-231 [4] = assay: Cytotoxicity against human MDA-MB-231 cells after 72 hrs by CellTox green assay; type: cell-based; conditions: MDA-MB-231, 72 h
Outline: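 MDA-MB-231 cells (5×10^3/well) exposed to 0.001 - 100 µM compound or DMSO vehicle for 72 h. Membrane-integrity loss read by CellTox green fluorescence. IC50 taken by nonlinear regression; mean ± SD of three independent experiments.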

[5] = biological target: T3, Inhibitor of nuclear factor kappa-B kinase subunit epsilon (Homo sapiens, UniProt Q14164); assay: Inhibition of human IKKepsilon using ERLLDDRHDSGLDSMKDEE as substrate after 60 mins in presence of ATP by ADP-Glo kinase assay
T3 sequence (Q14164 whole entry): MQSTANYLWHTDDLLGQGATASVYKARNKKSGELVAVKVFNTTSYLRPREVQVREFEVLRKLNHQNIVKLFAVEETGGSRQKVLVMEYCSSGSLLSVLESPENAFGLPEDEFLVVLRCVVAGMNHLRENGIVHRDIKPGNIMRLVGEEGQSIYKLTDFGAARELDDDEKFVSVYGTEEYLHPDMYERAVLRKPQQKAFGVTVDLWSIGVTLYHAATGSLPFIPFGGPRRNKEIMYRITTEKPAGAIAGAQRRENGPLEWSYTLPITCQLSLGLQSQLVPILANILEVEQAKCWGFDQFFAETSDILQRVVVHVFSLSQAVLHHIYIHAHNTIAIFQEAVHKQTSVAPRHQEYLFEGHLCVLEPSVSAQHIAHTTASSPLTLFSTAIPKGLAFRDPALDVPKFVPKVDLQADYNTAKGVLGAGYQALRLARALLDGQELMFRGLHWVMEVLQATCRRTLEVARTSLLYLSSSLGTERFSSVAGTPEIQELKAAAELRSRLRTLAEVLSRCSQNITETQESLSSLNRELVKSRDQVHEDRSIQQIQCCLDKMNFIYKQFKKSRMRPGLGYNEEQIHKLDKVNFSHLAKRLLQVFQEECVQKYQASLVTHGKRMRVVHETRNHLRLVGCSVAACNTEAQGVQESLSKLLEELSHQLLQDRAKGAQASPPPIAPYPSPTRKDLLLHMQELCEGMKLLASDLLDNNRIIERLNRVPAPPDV

[6] = biological target: T1, Inhibitor of nuclear factor kappa-B kinase subunit beta; assay: Inhibition of human IKKbeta using ERLLDDRHDSGLDSMKDEE as substrate after 60 mins in presence of ATP by ADP-Glo kinase assay
MDA-MB-231 [7] = assay: Inhibition of constitutively activated canonical NF-kB signaling pathway in human MDA-MB-231 cells assessed as residual activity at 10 uM after 24 hrs by luciferase reporter gene assay relative to control; type: cell-based
Outline: (§1)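 MDA-MB-231 cells (constitutive NF-κB) nucleofected with 3 µg of NF-κB-RE firefly luciferase plus TK-Renilla plasmids (10:1), then cultured 24 h. Compound added for a further 6 h or 24 h, without stimulus. Firefly/Renilla ratio expressed as % of DMSO-treated control; mean ± SD of three independent experiments.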

MDA-MB-231 [8] = assay: Inhibition of constitutively activated canonical NF-kB signaling pathway in human MDA-MB-231 cells assessed as residual activity at 10 uM after 6 hrs by luciferase reporter gene assay relative to control; type: cell-based; outline: as §1
Jurkat = assay: Inhibition of TNFalpha-activated canonical NF-kB signaling pathway in human Jurkat cells assessed as residual activity at 1 uM after 6 hrs by luciferase reporter gene assay relative to control; type: cell-based
Outline: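 Jurkat cells nucleofected with 3 µg of NF-κB-RE firefly luciferase and TK-Renilla plasmids (10:1), then cultured 24 h at 37 °C. Compound added for a further 6 h, with TNFα in the last 20 min. Firefly luminescence normalized to Renilla and expressed as % of DMSO+TNFα control; mean ± SD of three experiments.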

[9] = biological target: T4, Mitogen-activated protein kinase kinase kinase 14 (Homo sapiens, UniProt Q99558); assay: Inhibition of human NIK using AKDVDQGSLCTSFVGTLQY as substrate after 60 mins in presence of ATP by ADP-Glo kinase assay
Target sequence in this assay (Q99558 whole entry): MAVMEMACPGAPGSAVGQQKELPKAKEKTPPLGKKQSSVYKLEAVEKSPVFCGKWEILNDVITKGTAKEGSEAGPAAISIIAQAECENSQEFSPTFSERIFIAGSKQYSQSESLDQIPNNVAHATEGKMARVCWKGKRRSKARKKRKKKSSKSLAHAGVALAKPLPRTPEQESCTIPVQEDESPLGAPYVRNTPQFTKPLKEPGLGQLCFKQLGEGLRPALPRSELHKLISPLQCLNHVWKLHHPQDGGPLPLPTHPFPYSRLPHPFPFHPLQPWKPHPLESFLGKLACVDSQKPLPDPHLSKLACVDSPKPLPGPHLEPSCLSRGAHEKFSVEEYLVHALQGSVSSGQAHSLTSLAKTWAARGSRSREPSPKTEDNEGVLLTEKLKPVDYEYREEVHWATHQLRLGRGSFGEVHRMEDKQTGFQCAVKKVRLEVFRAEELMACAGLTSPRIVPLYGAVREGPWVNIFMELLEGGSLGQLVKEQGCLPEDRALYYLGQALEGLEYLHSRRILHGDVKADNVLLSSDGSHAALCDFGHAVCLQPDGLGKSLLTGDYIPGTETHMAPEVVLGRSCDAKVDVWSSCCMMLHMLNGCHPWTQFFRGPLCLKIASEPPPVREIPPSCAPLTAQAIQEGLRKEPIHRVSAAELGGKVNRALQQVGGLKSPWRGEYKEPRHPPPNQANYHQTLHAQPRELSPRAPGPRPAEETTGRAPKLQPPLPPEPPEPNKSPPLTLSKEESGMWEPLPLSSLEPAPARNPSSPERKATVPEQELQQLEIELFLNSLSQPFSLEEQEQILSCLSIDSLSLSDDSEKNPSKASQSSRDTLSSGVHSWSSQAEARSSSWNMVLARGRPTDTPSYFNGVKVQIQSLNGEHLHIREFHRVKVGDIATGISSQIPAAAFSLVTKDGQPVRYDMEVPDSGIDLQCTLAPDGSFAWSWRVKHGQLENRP

[10] = biological target: T5, Inhibitor of nuclear factor kappa-B kinase subunit alpha (Homo sapiens) (UniProt O15111); assay: Inhibition of human IKKalpha at 100 uM using ERLLDDRHDSGLDSMKDEE as substrate after 60 mins in presence of ATP by ADP-Glo kinase assay relative to control
T5 sequence (whole entry): T2 sequence (O15111 whole entry)

[11] = biological target: T4, Mitogen-activated protein kinase kinase kinase 14; assay: Inhibition of human NIK at 100 uM using AKDVDQGSLCTSFVGTLQY as substrate after 60 mins in presence of ATP by ADP-Glo kinase assay relative to control
Target sequence in this assay (Q99558 whole entry, looked up): as the sequence (Q99558 whole entry) above

[12] = biological target: T6, Inhibitor of nuclear factor kappa-B kinase subunit epsilon (Homo sapiens) (UniProt Q14164); assay: Inhibition of human IKKepsilon at 100 uM using ERLLDDRHDSGLDSMKDEE as substrate after 60 mins in presence of ATP by ADP-Glo kinase assay relative to control
T6 sequence (whole entry): T3 sequence (Q14164 whole entry)

[13] = biological target: T7, Inhibitor of nuclear factor kappa-B kinase subunit beta (Homo sapiens) (UniProt O14920); assay: Inhibition of human IKKbeta at 100 uM using ERLLDDRHDSGLDSMKDEE as substrate after 60 mins in presence of ATP by ADP-Glo kinase assay relative to control
T7 sequence (whole entry): T1 sequence (O14920 whole entry)

| Structure (SMILES) | IC50 [1] [µM] | IC50 [2] [µM] | IC50 [5] [µM] | IC50 [6] [µM] | IC50 [9] [µM] | inhibition [10] [%] | inhibition [11] [%] | inhibition [12] [%] | inhibition [13] [%] | IC50 (MDA-MB-231 [3]) [µM] | IC50 (MDA-MB-231 [4]) [µM] | Activity (MDA-MB-231 [7]) [%] | Activity (MDA-MB-231 [8]) [%] | Activity (Jurkat) [%] |
| --- | --- | --- | --- | --- | --- | --- | --- | --- | --- | --- | --- | --- | --- | --- |
| O=C(Nc1cc(Cl)cc2c1[nH]c1cnccc12)c1cccnc1 | 0.186 | > 100 | > 100 | 0.087 | > 100 | – | – | – | – | 0.9 | > 100 | 8.67 | 19.5 | 38.1 |
| Cc1c(C(=O)Nc2cc(C(F)(F)F)cc(C(F)(F)F)c2)c(O)nn1C | 1.32 | > 100 | > 100 | > 100 | > 100 | 13.2 | 24.1 | 14.2 | 13.9 | – | – | – | – | – |
| Cn1cc(C(=O)Nc2cc(C(F)(F)F)cc(C(F)(F)F)c2)c(O)n1 | 25.9 | > 100 | > 100 | > 100 | > 100 | 12.1 | 7.23 | 17.2 | 12.7 | – | – | – | – | – |
| O=C(Nc1cc(C(F)(F)F)cc(C(F)(F)F)c1)c1n[nH]nc1O | > 100 | > 100 | > 100 | > 100 | > 100 | 24.5 | -9.5 | 15.3 | 5.14 | – | – | – | – | – |
| COc1nsnc1C(=O)Nc1cc(C(F)(F)F)cc(C(F)(F)F)c1 | > 100 | > 100 | > 100 | > 100 | > 100 | 24.1 | -1.9 | 21.9 | 8.51 | – | – | – | – | – |
| Cn1nc(O)c(C(=O)Nc2cc(C(F)(F)F)cc(C(F)(F)F)c2)n1 | > 100 | > 100 | > 100 | > 100 | > 100 | 46.9 | 9.1 | 6.92 | 5.19 | – | – | – | – | – |
| O=C(Nc1cc(C(F)(F)F)cc(C(F)(F)F)c1)c1nonc1O | 6.93 | > 100 | 58.5 | > 100 | > 100 | 18.6 | 19.3 | – | 12.2 | – | – | – | – | – |

Second part, led by results:

| IC50 [1] [µM] | IC50 [2] [µM] | IC50 [5] [µM] | IC50 [6] [µM] | IC50 [9] [µM] | inhibition [10] [%] | inhibition [11] [%] | inhibition [12] [%] | inhibition [13] [%] | Structure (SMILES) | IC50 (MDA-MB-231 [3]) [µM] | IC50 (MDA-MB-231 [4]) [µM] | Activity (MDA-MB-231 [7]) [%] | Activity (MDA-MB-231 [8]) [%] | Activity (Jurkat) [%] |
| --- | --- | --- | --- | --- | --- | --- | --- | --- | --- | --- | --- | --- | --- | --- |
| > 100 | 35.5 | > 100 | > 100 | > 100 | – | -1.1 | 25.8 | -0.94 | O=C(Nc1cccc(C(F)(F)F)c1)c1nsnc1O | – | – | – | – | – |
| 1.72 | > 100 | > 100 | > 100 | > 100 | -2.5 | 11.8 | 32.1 | 2.06 | O=C(Nc1cccc(C(F)(F)F)c1)c1nonc1O | – | – | – | – | – |
| > 100 | > 100 | 58.5 | > 100 | > 100 | 13.1 | 12.1 | – | 11.2 | Cn1nnc(O)c1C(=O)Nc1cc(C(F)(F)F)cc(C(F)(F)F)c1 | – | – | – | – | – |
| > 100 | > 100 | 44.8 | > 100 | > 100 | 29.3 | -9.2 | – | 31.6 | Nc1nonc1C(=O)Nc1cc(C(F)(F)F)cc(C(F)(F)F)c1 | – | – | – | – | – |
